ChEMBL document CHEMBL1667739, “Pitiprolamide, a proline-rich dolastatin 16 analogue from the marine cyanobacterium Lyngbya majuscula from Guam” (J Nat Prod, 2011)

Legend:
Assay type in all cases: functional
Conditions in all cases: ATCC 25177, 288 h, read-out: DIZ
[1] = system: Mycobacterium tuberculosis; test: Antimycobacterial activity against Mycobacterium tuberculosis ATCC 25177 at 10 ug after 12 days by disc diffusion assay
In short: (§1)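 Compound dissolved in EtOH and loaded onto sterile filter-paper discs. Dried discs were placed on an inoculated agar plate and incubated 12 days at 37 °C. The diameter of the inhibition zone was then measured.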

[2] = system: Mycobacterium tuberculosis; test: Antimycobacterial activity against Mycobacterium tuberculosis ATCC 25177 at 5 ug after 12 days by disc diffusion assay; in short: as §1
[3] = system: Mycobacterium tuberculosis; test: Antimycobacterial activity against Mycobacterium tuberculosis ATCC 25177 at 1 ug after 12 days by disc diffusion assay; in short: as §1

## CN[C@@H]1[C@H](O[C@H]2[C@H](O[C@H]3[C@H](O)[C@@H](O)[C@H](N=C(N)N)[C@@H](O)[C@@H]3N=C(N)N)O[C@@H](C)[C@]2(O)C=O)O[C@@H](CO)[C@H](O)[C@H]1O [STREPTOMYCIN]
[1]
  zone of inhibition at 10 µg/disc: 40 mm
[2]
  zone of inhibition at 5 µg/disc: 30 mm
[3]
  zone of inhibition at 1 µg/disc: 0 mm
